From PubChem
Hits are enriched below; roughly 3.2% of the tested compounds scored in any of these assays.
zfTRPN1 agonist = zebrafish TRPN1 (NompC) channel agonism. HEK293 zebrafish TRPN1-YFP, Fluo-8 calcium fluorescence; 100% = response to 87 µM carbachol. activation, % at 3 µM. hit rate 0.18% among 220,000;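 active means activation above its plate's cutoff, the mean activation of test wells on that plate plus 3 SD, cut at about 19% in these data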;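 further: 0% = DMSO alone and 100% = 87 µM carbachol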
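System: zebrafish TRPN1-YFP in HEK293 cells / Dosing: 3 µM single point / Timing: dye loading 1 h at 37 °C, then 30 min room temperature / Signal: Fluo-8 calcium fluorescence, excitation 470-495 nm, emission 515-575 nm / Read-out basis: percent activation from peak over basal fluorescence ratio, control-normalized / Control set: high carbachol 87 µM, low DMSO alone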
CHO parental Ca = counter-screen: ATP calcium response change in parental CHO cells. parental CHO-K1, ATP-induced calcium, Fluo-8 fluorescence. inhibition, % at 5.6 µM. hit rate 0.63% among 330,000. AID 463079;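 active means inhibition above that plate's mean sample inhibition plus 3 SD, cut at about 26% in these data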;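 further: 0% = ATP-challenged DMSO wells and 100% = DMSO wells without ATP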
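Test system: untransfected parental CHO cell line; also added: ATP stimulus; dosing: 5.6 µM, single dose; signal: calcium-sensitive Fluo-8 fluorescence; measure: percent inhibition of ATP-evoked calcium rise, normalized to controls; benchmarks: low control ATP plus DMSO, high control DMSO only; replication: one well per compound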
OX1R antag-1 = antagonists of human orexin 1 receptor (OX1R). O43613. AID 485270. hit rate 1.8% among 330,000. OX1R-expressing cells, FRET antagonist read-out. inhibition, % at 6.6 µM; in the data active means inhibition mostly above about 38%, no sharp cut-off; inactive means mostly below about 40%;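 further: 0% = agonist challenge alone and 100% = reference antagonist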
Target sequence (O43613 whole entry, looked up): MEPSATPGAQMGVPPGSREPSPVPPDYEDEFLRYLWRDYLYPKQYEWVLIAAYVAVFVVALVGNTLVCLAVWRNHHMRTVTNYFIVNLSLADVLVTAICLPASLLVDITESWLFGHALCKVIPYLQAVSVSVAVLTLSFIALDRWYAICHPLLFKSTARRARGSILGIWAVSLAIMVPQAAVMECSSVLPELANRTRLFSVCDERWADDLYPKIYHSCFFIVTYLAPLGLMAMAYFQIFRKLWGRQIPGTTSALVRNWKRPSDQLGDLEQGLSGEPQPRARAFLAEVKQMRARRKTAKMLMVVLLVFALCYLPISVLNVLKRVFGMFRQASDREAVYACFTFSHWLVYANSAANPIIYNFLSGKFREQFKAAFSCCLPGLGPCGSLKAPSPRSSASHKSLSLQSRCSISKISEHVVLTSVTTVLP
TRPML3 agonist = human mucolipin-3 channel agonism | HEK293 TRPML3-YFP, Fluo-8 calcium fluorescence; 100% = the carbachol control signal | activation, % at 3 µM | hit rate 0.29% among 220,000;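 active means activation above its plate's cutoff, the mean activation of the plate's test wells plus 3 SD, cut at about 12% in these data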;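 further: 0% = DMSO only wells and 100% = carbachol wells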
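Material: HEK293 cells stably carrying human TRPML3-YFP; compound dosing: single dose, 3 µM final nominal compound, 0.3% DMSO final; incubation: 1-h 37 °C dye load, 5-s basal, 120-s post-compound reads; technique: Fluo-8 intracellular calcium fluorescence, excitation 470-495 nm, emission 515-575 nm; read-out basis: percent activation from peak-to-basal fluorescence ratio, scaled between DMSO and carbachol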
OX1R antag-2 = human HCRTR1 antagonism | inhibition, % at 5 µM | O43613 | CHO/OX1R cells, Fluo-8 calcium fluorescence, orexin A | hit rate 0.43% among 330,000;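 active means inhibition above its plate's threshold, mean inhibition of all tested compounds on the plate plus 3 SD, cut at about 37% in these data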;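 further: 0% = orexin A challenge wells and 100% = SB-334867-A antagonist wells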
GPR7 antag = antagonists of human GPR7 (neuropeptides B/W receptor 1); P48145; GPR7-expressing cells, fluorescence antagonist assay; inhibition, % at 4.4 µM; hit rate 1.1% among 290,000; in the data active means inhibition above about 16%, passing the limit was not always enough;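 further: cells stimulated with the agonist NPW; 0% = agonist with vehicle and 100% = vehicle without agonist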
Active calls of the source: *; / = no result shown.

SMILES	zfTRPN1 agonist	CHO parental Ca	OX1R antag-1	TRPML3 agonist	OX1R antag-2	GPR7 antag
O=C(CCCN1C(=O)/C(=C/c2cccs2)SC1=S)Nc1ccccc1O	/	14	61*	/	0	-7
COC(CNC(=O)c1ccc2c3c(onc13)-c1ccccc1C2=O)OC	27*	-16	44	18*	-1	-14
COC(=O)Nc1ccc(S(=O)(=O)N2CCC(C(=O)NC3CCCCC3)CC2)cc1	0	-6	11	-1	-13	-6
CCOc1ccccc1CNC(=O)Cn1ccc2cc(S(=O)(=O)N3CCC(C)CC3)ccc21	/	-17	19	/	-16	2
COc1cccc2c1-c1c(O)cccc1C2=O	/	-5	12	/	-6	-7
COc1ccc(CCNC(=O)c2cc3c(=O)n4cccc(C)c4nc3n(CC3CCCO3)c2=N)cc1 (centres undefined)	/	-9	29	/	-25	0
N#C/C(=N\Nc1ccc(Cl)cc1)C(=O)c1ccccc1	12	32	60*	4	25	1
CCN(C(=O)COc1cc(=O)n(CC)c2ccccc12)c1cc(Cl)ccc1OC	0	-11	25	0	-34	20*
O=[N+]([O-])c1ccc(NC2CCN(Cc3ccccc3)CC2)c([N+](=O)[O-])c1	-1	-16	32	1	-30	-10
Cc1cc(C)c(C(N)=O)c(SCC(=O)c2cc(C)n(-c3cc(C)on3)c2C)n1	/	31*	12	/	15	/
O=C(COc1cccc2ccccc12)Nc1cc(Cl)ccc1C(=O)O	/	1	67*	/	13	-16
CC(=O)C1=C(C)OC(N)=C(C#N)C1c1cccc([N+](=O)[O-])c1 (centres undefined)	-2	-9	15	0	10	33*
Cc1cccc(NC(=O)c2cnccn2)c1	/	-6	4	/	-15	2
Cc1onc(-c2ccccc2)c1C(=O)NCc1ccc2c(c1)OCO2	1	-13	6	0	-22	1
O=C(/C=C/c1ccc([N+](=O)[O-])cc1)NCc1ccccn1	2	-6	75*	1	-1	-1
CC(=O)N1c2ccc(S(=O)(=O)N3CCC(C(=O)N4CCN(c5cc(Cl)ccc5C)CC4)CC3)cc2CC1C (centres undefined)	/	43*	10	/	38	-13
COc1ccc(NS(=O)(=O)c2cc(NC(=O)c3ccc(=O)[nH]c3)ccc2N2CCCC2)cc1	/	13	6	/	11	6
COCCNC(=O)C(c1ccc(C)cc1)N(Cc1ccco1)C(=O)CCC(=O)Nc1ccccn1 (centres undefined)	/	-3	56*	/	3	1
O=C(OCC(=O)N1CCOCC1)c1cc2ccccc2oc1=O	/	-2	46*	/	-11	/
Cc1c(C2(O)CCCCC2)[nH]c2ccc(C(F)(F)F)cc12	/	57*	53*	/	47	/
N#C/C(=C\c1ccc(C(=O)O)cc1)c1ccccn1	0	-6	23	0	-14	-9
O=[N+]([O-])c1ccc(Oc2ccc(S(=O)(=O)Nc3ccccc3)cc2)cc1	21*	20	26	9	50*	58*
COc1cccc(CCc2nnc(CCC(=O)NC(C)Cc3cccs3)o2)c1 (centres undefined)	0	-1	11	0	-33	-11
COc1ccc(-n2c(Cn3nnc4ccccc43)n[nH]c2=S)cc1	-1	-4	7	0	-8	2
CN1C(=O)S/C(=C/c2cccnc2)C1=O	0	-2	65*	1	1	1
SMILES	zfTRPN1 agonist	CHO parental Ca	OX1R antag-1	TRPML3 agonist	OX1R antag-2	GPR7 antag
Cc1ccc(OCC(=O)NCCNC(=O)c2ccncc2)cc1	/	-1	14	/	-1	-10
Cc1nn(CCCC(=O)NCCc2ccc(Cl)cc2)c(=O)c2nn(-c3ccccc3)c(C)c12	/	-24	11	/	-15	-9
CCCCCc1ccc(-c2cn(Cc3ccc(C(=O)c4ccccc4)cc3)nn2)cc1	/	-15	17	/	-15	9
Cc1c(Cl)cccc1NC(=O)CCC(=O)NNC(=O)c1ccccc1	0	-5	17	0	-20	-5
O=S(=O)(NCc1ccc2c(c1)OCO2)c1ccc2c(c1)oc1ccccc12	-1	-9	44*	0	19	-5
CC1(C)CC(N2CCCC2)=CC(=[N+]2CCCCCC2)C1	0	6	5	0	-19	26*
COc1ccc(/C=N\NC(=O)c2cc(O)c(O)c(O)c2)cc1CN1CCN(c2ccc(F)cc2)CC1	1	-8	5	0	-14	6
Nc1nc2c(F)c(F)c(F)cc2s1	1	1	5	0	7	-15
O=C(Oc1ccc(C(=S)N2CCOCC2)cc1)c1ccccc1[N+](=O)[O-]	/	1	56*	/	21	20
CCN(CC(=O)Nc1cc(Cl)ccc1OC)CC(=O)NC1CCS(=O)(=O)C1 (centres undefined)	1	-27	10	0	-16	-13
O=C(CSCC(=O)N1CCCc2ccccc21)Nc1nc(-c2ccccc2)cs1	-2	-1	33*	0	-24	-12
COc1ccc(OC)c(N(CC(=O)N2CCC(C)CC2)S(=O)(=O)c2ccc(OC)c(OC)c2)c1	0	-16	22	1	-32	-10
CCOC(=O)Nc1ccc2c(c1)N(C(=O)CN1CCN(C)CC1)c1ccccc1CC2	/	1	7	/	-8	2
Oc1ccc(-c2n[nH]c(C(F)(F)F)c2-c2ccccc2)c(O)c1	0	57*	21	0	15	1
O=C(CCCNc1ccccc1)N/N=C/c1cccs1	1	9	9	1	5	-10
COc1cc(NC(=O)[C@@H]2CCCN(S(=O)(=O)c3cccc4cccnc34)C2)cc(OC)c1OC	/	-22	35	/	-27	/
O=C1c2ccccc2C(=O)N1/N=C/c1ccc(O)c(O)c1O	1	/	/	0	/	-8
Oc1cccc(Nc2nc(O)c(/C=C3\C=Nc4ccccc43)s2)c1	4	17	18	2	10	6
CC1(C)CC2CC(C)(CN2S(=O)(=O)c2ccc(F)cc2F)C1 (centres undefined)	/	-11	2	/	-15	/
COc1ccc(OC)c(-c2csc(NC(=O)Cn3[nH]c(=O)c4ccccc4c3=O)n2)c1	-2	16	29	-1	2	17*
c1ccc2c(c1)oc1c(Nc3ccc4c(c3)OCCO4)ncnc12	-1	-33	72*	-1	-3	-4
CCOc1ccc(NC(=S)Nc2ccc3nsnc3c2)cc1	0	-12	113*	1	-12	11
CCCC(=O)Nc1nc2ccc3nc(C)sc3c2s1	-1	4	31	1	-12	-14
CCN(CC)C(=O)CN1C(=O)c2cccc3cccc(c23)C1=O	0	1	69*	1	-14	-1
Cc1noc(C)c1CCC(=O)NC1CCCN(Cc2ccc(CC(C)C)cc2)C1 (centres undefined)	/	-29	-1	/	-25	0
